Measured values as given in ChEMBL document CHEMBL5329221, “A covalent fragment-based strategy targeting a novel cysteine to inhibit activity of mutant EGFR kinase” (RSC Med Chem, 2023).
Active and inactive are the calls of the source. The rule behind the calls is not given here.

Tests used:
[1] = test system: Epidermal growth factor receptor (Homo sapiens), P00533 [L858R,C775S]; test: Binding affinity to N-terminal His6-tagged human EGFR L858R/C775S mutant expressed in Sf9 cells at pH 7.4 assessed as covalent adduct at +277 Da formation at 0.3 to 1 uM incubated for 1 hrs by LC-MS analysis; settings: dose 0.3-1 µM
Method in brief: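 EGFR (694-1022) L858R or L858R/C775S as N-terminal His-GST fusions from Sf9 cells, purified by Ni affinity then SEC. Each protein at 0.5 mg/ml was incubated with compound (0.3, 1 or 3 µM) in 20 mM Tris-HCl pH 7.5, 150 mM NaCl, 1 mM TCEP, 5% glycerol, 1 h at room temperature. SDS was added to 1% final, samples boiled 95°C 10 min, then UHPLC-MS.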

[2] = biological target: Epidermal growth factor receptor (Homo sapiens, UniProt P00533, C797S/L858R/T790M); test: Inhibition of N-terminal His6-tagged human EGFR L858R/T790M/C797S mutant expressed in Sf9 cells assessed as decrease in substrate phosphorylation using Srctide as substrate preincubated for 20 mins followed by substrate addition in presence of 1mM of ATP and measured after 45 mins by microplate reader analysis
Method in brief: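 Compound in DMSO was preincubated 0, 20 or 60 min with 250 pg/µL EGFR_TM (residues 694-1022) in 20 mM HEPES pH 7.4, 5 mM MgCl2, 1 mM MnCl2, 0.003% Brij-35, 0.004% Tween-20, 2 mM DTT. […] EDTA stop; phosphorylation read by mobility-shift chip, ex 488/em 530 nm.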

[3] = biological target: T1, Tyrosine-protein kinase JAK3 (Homo sapiens) (UniProt P52333); test: Inhibition of human JAK3 assessed as decrease in substrate phosphorylation using Srctide as substrate preincubated for 15 mins followed by substrate addition in presence of 1mM of ATP and measured after 45 mins by microplate reader analysis; settings: time 60.0 min
T1 sequence (whole entry): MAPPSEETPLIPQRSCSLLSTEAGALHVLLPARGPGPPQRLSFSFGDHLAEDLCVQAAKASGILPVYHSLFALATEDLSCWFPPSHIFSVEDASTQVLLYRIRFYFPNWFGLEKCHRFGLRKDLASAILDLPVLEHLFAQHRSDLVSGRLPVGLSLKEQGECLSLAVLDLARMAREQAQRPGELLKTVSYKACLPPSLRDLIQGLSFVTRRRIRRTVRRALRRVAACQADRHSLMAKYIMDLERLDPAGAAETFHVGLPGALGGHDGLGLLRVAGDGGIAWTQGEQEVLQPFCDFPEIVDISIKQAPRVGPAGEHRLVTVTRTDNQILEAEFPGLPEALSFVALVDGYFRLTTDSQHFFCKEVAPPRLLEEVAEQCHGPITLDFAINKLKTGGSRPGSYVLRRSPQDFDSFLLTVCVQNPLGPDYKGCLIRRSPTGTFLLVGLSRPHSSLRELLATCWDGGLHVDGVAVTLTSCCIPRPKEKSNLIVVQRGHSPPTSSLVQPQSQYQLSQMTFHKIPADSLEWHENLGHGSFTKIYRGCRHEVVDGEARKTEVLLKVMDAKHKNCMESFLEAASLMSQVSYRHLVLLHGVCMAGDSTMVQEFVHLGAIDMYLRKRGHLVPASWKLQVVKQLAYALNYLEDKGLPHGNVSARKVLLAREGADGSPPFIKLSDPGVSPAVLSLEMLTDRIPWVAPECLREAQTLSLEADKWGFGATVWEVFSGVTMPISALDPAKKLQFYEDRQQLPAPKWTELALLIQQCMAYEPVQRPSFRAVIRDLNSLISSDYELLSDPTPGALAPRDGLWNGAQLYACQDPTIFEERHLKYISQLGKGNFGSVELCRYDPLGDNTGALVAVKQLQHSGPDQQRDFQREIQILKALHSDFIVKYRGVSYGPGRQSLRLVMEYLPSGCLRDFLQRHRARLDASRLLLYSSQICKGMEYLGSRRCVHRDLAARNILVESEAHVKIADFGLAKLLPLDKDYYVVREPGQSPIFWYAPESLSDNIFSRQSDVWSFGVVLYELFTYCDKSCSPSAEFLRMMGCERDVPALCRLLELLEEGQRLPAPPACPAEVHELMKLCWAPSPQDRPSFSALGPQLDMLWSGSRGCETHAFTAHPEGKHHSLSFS
Method in brief: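 JAK3 at 50 ng/mL was preincubated 15 min with 1 µM compound in 100 mM HEPES pH 7.4, 0.003% Brij-35, 0.004% Tween-20, 1 mM DTT. Then 1 mM ATP, 1.5 µM Srctide and 10 mM MgCl2 were added for 45 min. Mobility-shift read.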

[4] = test system: Epidermal growth factor receptor (Homo sapiens), P00533 [L858R,T790M,C797S]; test: Inhibition of human EGFR T790M/C797S/L858R mutant assessed as decrease in substrate phosphorylation using Srctide as substrate preincubated for 15 mins followed by substrate addition in presence of 1mM of ATP and measured after 45 mins by microplate reader analysis; settings: time 60.0 min
Method in brief: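 Compound at 1 µM final, 15 min preincubation with mutant EGFR in mutant-EGFR buffer (5 mM MgCl2, 1 mM MnCl2) at 200 ng/mL for T790M/C797S/L858R, 180 ng/mL for d746-750/T790M, and 350 ng/mL for d746-750/T790M/C797S. Then 1 mM ATP plus 1.5 µM Srctide for 45 min. Mobility-shift read.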

Activity [1]: Active
IC50 [2]: 251 nM
inhibition [3]: 74.2%
inhibition [4]: > 80%
SMILES: C=CC(=O)Nc1cc(-c2cn(C)c3ccccc23)ncn1
